According to ChEMBL document CHEMBL1135649, “CycloSal-BVDUMP pronucleotides: how to convert an antiviral-inactive nucleoside analogue into a bioactive compound against EBV” (J Med Chem, 2002):

Columns and labels:
[1] = Partition coefficient (logP); format: physicochemical; settings: octanol/water
Procedure, shortened: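 Compound dissolved in 0.3 mL 1-octanol and shaken with 0.3 mL water by vortexing for 10 min. Phases separated by centrifugation. Each phase analysed by RP-18 HPLC with UV detection at 250 nm. P taken from the ratio of aqueous and organic peak areas.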

Nucleic Acid = assay: Effective concentration for the inhibition of Epstein-Barr virus EBV-DNA synthesis in human lymphoblastoid P3HR-1 cells; format: functional, cell-based; settings: human gammaherpesvirus 4, P3HR-1
Procedure, shortened: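 P3HR-1 (EBV producer) cells in RPMI-1640 with 10% heat-inactivated FCS at 36.5 °C, seeded at 10⁶ cells/mL. TPA 20 ng/mL added to induce virus production. Compound given at a range of concentrations for 7 days. DNA extracted and 10 μg used for slot blot hybridization with a digoxigenin-labeled EBV BamHI-W probe, chemiluminescence and densitometry. EC50 obtained by regression against untreated cells.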

[2] = Selectivity index as the ratio of CC50 value to that of EC50 value.; format: functional
Procedure, shortened: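 Selectivity index is CC50 (μM)/EC50 (μM). CC50 is for P3HR-1 growth over 7 days, read by cell count. EC50 is for EBV DNA synthesis in TPA-induced P3HR-1 cells over 7 days, read by slot blot.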

P3HR-1 [3] = assay: Cytotoxic concentration for inhibition of human lymphoblastoid P3HR-1 cell growth; format: functional
Procedure, shortened: (§1)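 P3HR-1 cells seeded at 2 × 10⁵ cells/mL and grown 7 days with compound at a range of concentrations. Cells counted on a particle counter. CC50 calculated as 50% inhibition of cell growth.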

P3HR-1 [4] = assay: Cytotoxic concentration for the inhibition of P3HR-1 cell growth; format: functional; settings: Homo sapiens; procedure, shortened: as §1
[5] = Selectivity as the ratio of CC50 value to that of EC50 value.; format: functional
Procedure, shortened: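 Ratio CC50/EC50, both in P3HR-1 cells over 7 days at varied concentrations. EC50: cells seeded at 10⁶ cells/mL, induced with TPA 20 ng/mL; EBV DNA in 10 μg total DNA by slot blot with digoxigenin-labeled BamHI-W probe, chemiluminescence and densitometry; regression against untreated cells. CC50: growth from 2 × 10⁵ cells/mL, cells counted with a particle counter.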

Structure (SMILES) | logP [1] | EC50 (Nucleic Acid) | SI [2] | CC50 (P3HR-1 [3]) | CC50 (P3HR-1 [4]) | Selectivity [5]
Cc1cccc2c1OP(=O)(OC[C@H]1O[C@@H](n3cc(/C=C/Br)c(=O)[nH]c3=O)C[C@@H]1OC(=O)[C@@H](N)C(C)C)OC2 (stereo partly specified) | -0.1 | 81.8 µM | 0.6 | 47 µM | – | –
Cc1cccc2c1OP(=O)(OC[C@H]1O[C@@H](n3cc(/C=C/Br)c(=O)[nH]c3=O)C[C@@H]1O)OC2 (stereo partly specified) | 1.9 | 4.11 µM | 30 | 122 µM | – | –
CCCCCCC(=O)O[C@H]1C[C@H](n2cc(/C=C/Br)c(=O)[nH]c2=O)O[C@@H]1COP1(=O)OCc2cccc(C)c2O1 (stereo partly specified) | 2.6 | > 163 µM | – | – | > 326 µM | –
Cc1cccc2c1OP(=O)(OC[C@H]1O[C@@H](n3cc(/C=C/Br)c(=O)[nH]c3=O)C[C@@H]1OC(=O)[C@H](N)Cc1ccccc1)OC2 (stereo partly specified) | 0.5 | 46.5 µM | 1.4 | 66 µM | – | –
Cc1cccc2c1OP(=O)(OC[C@H]1O[C@@H](n3cc(/C=C/Br)c(=O)[nH]c3=O)C[C@@H]1OC(=O)CC(C)C)OC2 (stereo partly specified) | 2.4 | > 171 µM | – | 104 µM | – | –
CC(=O)O[C@H]1C[C@H](n2cc(/C=C/Br)c(=O)[nH]c2=O)O[C@@H]1COP1(=O)OCc2cccc(C)c2O1 (stereo partly specified) | 2.2 | – | – | 109 µM | – | –
Nc1nc2c(ncn2COCCO)c(=O)[nH]1 [ACYCLOVIR] | – | 6.75 µM | – | – | 392 µM | 58
CC(C)(C)c1cccc2c1OP(=O)(OC[C@H]1O[C@@H](n3cc(/C=C/Br)c(=O)[nH]c3=O)C[C@@H]1O)OC2 (stereo partly specified) | 2.9 | 32.5 µM | 2.5 | 80 µM | – | –
COc1ccc2c(c1)COP(=O)(OC[C@H]1O[C@@H](n3cc(/C=C/Br)c(=O)[nH]c3=O)C[C@@H]1O)O2 (stereo partly specified) | 1.6 | 3.35 µM | 41 | 137 µM | – | –
O=c1[nH]c(=O)n([C@H]2C[C@H](O)[C@@H](COP3(=O)OCc4cc(Cl)ccc4O3)O2)cc1/C=C/Br (stereo partly specified) | 1.8 | 25.8 µM | 3.1 | 80 µM | – | –
CCC(C)[C@H](N)C(=O)O[C@H]1C[C@H](n2cc(/C=C/Br)c(=O)[nH]c2=O)O[C@@H]1COP1(=O)OCc2cccc(C)c2O1 (stereo partly specified) | -0.02 | > 135 µM | – | 78 µM | – | –
Cc1cccc2c1OP(=O)(OC[C@H]1O[C@@H](n3cc(/C=C/Br)c(=O)[nH]c3=O)C[C@@H]1OC(=O)[C@@H]1CCCN1)OC2 (stereo partly specified) | -0.4 | ≥ 138 µM | – | 36 µM | – | –
Cc1cccc2c1OP(=O)(OC[C@H]1O[C@@H](n3cc(/C=C/Br)c(=O)[nH]c3=O)C[C@@H]1OC(=O)[C@@H](N)Cc1ccccc1)OC2 (stereo partly specified) | 0.5 | ≥ 129 µM | – | 35 µM | – | –
CCCCCCCCCCC(=O)O[C@H]1C[C@H](n2cc(/C=C/Br)c(=O)[nH]c2=O)O[C@@H]1COP1(=O)OCc2cccc(C)c2O1 (stereo partly specified) | 2.8 | > 149 µM | – | – | > 299 µM | –
Cc1cccc2c1OP(=O)(OC[C@H]1O[C@@H](n3cc(/C=C/Br)c(=O)[nH]c3=O)C[C@@H]1OC(=O)[C@@H](N)CC(C)C)OC2 (stereo partly specified) | 0.4 | 23 µM | 2 | 45 µM | – | –
O=c1[nH]c(=O)n([C@H]2C[C@H](O)[C@@H](COP3(=O)OCc4ccccc4O3)O2)cc1/C=C/Br (stereo partly specified) | 1.5 | 12.3 µM | 7.5 | 92 µM | – | –
Cc1cccc2c1OP(=O)(OC[C@H]1O[C@@H](n3cc(/C=C/Br)c(=O)[nH]c3=O)C[C@@H]1OC(=O)[C@H]1CCCN1)OC2 (stereo partly specified) | -0.4 | ≥ 138 µM | – | 38 µM | – | –
Cc1cccc2c1OP(=O)(OC[C@H]1O[C@@H](n3cc(/C=C/Br)c(=O)[nH]c3=O)C[C@@H]1OC(=O)[C@H](N)CC(C)C)OC2 (stereo partly specified) | 0.4 | > 135 µM | – | 65 µM | – | –
Cc1cc(C)c2c(c1)COP(=O)(OC[C@H]1O[C@@H](n3cc(/C=C/Br)c(=O)[nH]c3=O)C[C@@H]1O)O2 (stereo partly specified) | 2.2 | 14.4 µM | 9.9 | 143 µM | – | –
O=c1[nH]c(=O)n([C@H]2C[C@H](O)[C@@H](CO)O2)cc1/C=C/Br [BRIVUDINE] | 0.33 | > 300 µM | – | – | 225 µM | –
Cc1cccc2c1OP(=O)(OC[C@H]1O[C@@H](n3cc(/C=C/Br)c(=O)[nH]c3=O)C[C@@H]1OC(=O)[C@H](N)C(C)C)OC2 (stereo partly specified) | -0.1 | > 137 µM | – | 80 µM | – | –
CC(=O)CCC(=O)O[C@H]1C[C@H](n2cc(/C=C/Br)c(=O)[nH]c2=O)O[C@@H]1COP1(=O)OCc2cccc(C)c2O1 (stereo partly specified) | 2.3 | > 163 µM | – | 152 µM | – | –
Cc1cccc2c1OP(=O)(OC[C@H]1O[C@@H](n3cc(/C=C/Br)c(=O)[nH]c3=O)C[C@@H]1OC(=O)CN)OC2 (stereo partly specified) | -0.8 | 43.5 µM | 2.1 | 93 µM | – | –
CCC(C)[C@@H](N)C(=O)O[C@H]1C[C@H](n2cc(/C=C/Br)c(=O)[nH]c2=O)O[C@@H]1COP1(=O)OCc2cccc(C)c2O1 (stereo partly specified) | -0.02 | > 135 µM | – | 37 µM | – | –
